Measured values as given in ChEMBL document CHEMBL4196128 (ACS Med Chem Lett, 2018).
pIC50: −log10 of the molar value.

What was measured:
[1] = biological target: Mitogen-activated protein kinase 1 (Homo sapiens, UniProt P28482); test: Inhibition of ERK2 (unknown origin) using peptide substrate measured after 45 mins by IMAP assay
COLO 205 [2] = test: Antiproliferative activity against human COLO205 cells harboring BRAF V600E/D mutant measured after 4 days; format: functional, cell-based; conditions: COLO 205, 96 h
Cytochrome P450 3A4 = Cytochrome P450 3A4 (Homo sapiens, UniProt P08684); test: Inhibition of CYP3A4 (unknown origin) preincubated followed by substrate addition; format: ADME
hERG (KCNH2) [3] = biological target: T1, hERG (KCNH2) (Homo sapiens, UniProt Q12809); test: Inhibition of human ERG at 1.5 mg/ml by binding assay relative to control; parameters: dose or concentration left out as unconfirmed
hERG (KCNH2) [4] = biological target: T1, hERG (KCNH2); test: Inhibition of human ERG at 5 mg/ml by binding assay relative to control; parameters: dose or concentration left out as unconfirmed
hERG (KCNH2) [5] = biological target: T1, hERG (KCNH2); test: Inhibition of human ERG at 1 uM by IonWork assay relative to control
A2058 = test: Antiproliferative activity against human A2058 cells harboring BRAF V600E/D mutant measured after 4 days; format: functional, cell-based; conditions: A2058, 96 h
Cytochrome P450 2C8 [6] = biological target: T2, Cytochrome P450 2C8 (Homo sapiens, UniProt P10632); test: Inhibition of CYP2C8 (unknown origin) preincubated followed by substrate addition; format: ADME
T2 sequence (P10632 whole entry): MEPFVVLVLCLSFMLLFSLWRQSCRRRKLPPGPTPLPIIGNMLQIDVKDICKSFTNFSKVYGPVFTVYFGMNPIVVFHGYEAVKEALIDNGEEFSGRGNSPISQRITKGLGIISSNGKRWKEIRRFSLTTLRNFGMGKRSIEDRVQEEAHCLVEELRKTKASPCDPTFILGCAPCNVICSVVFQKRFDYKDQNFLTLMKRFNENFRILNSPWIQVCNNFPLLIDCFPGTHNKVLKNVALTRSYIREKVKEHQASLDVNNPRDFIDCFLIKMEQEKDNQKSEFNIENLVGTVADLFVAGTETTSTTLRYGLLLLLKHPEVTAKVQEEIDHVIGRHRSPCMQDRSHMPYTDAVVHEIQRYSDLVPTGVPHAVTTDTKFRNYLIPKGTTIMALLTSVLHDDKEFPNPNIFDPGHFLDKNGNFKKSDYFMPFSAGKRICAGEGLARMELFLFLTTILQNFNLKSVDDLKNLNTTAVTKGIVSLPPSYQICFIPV

Cytochrome P450 2C8 [7] = biological target: T2, Cytochrome P450 2C8; test: Inhibition of CYP2C8 (unknown origin) co-incubated with substrate; format: ADME
Cytochrome P450 2C9 = Cytochrome P450 2C9 (Homo sapiens, UniProt P11712); test: Inhibition of CYP2C9 (unknown origin) preincubated followed by substrate addition; format: ADME
Caspase (Homo sapiens) = Caspase (Homo sapiens) (UniProt P49662+P55211+P42574+P51878+P55212+P55210+Q14790+P29466+P42575+Q92851+P31944+Q6UXS9); test: Activation of caspase (unknown origin); format: protein assay
hERG (KCNH2) [8] = biological target: T1, hERG (KCNH2); test: Inhibition of human ERG at 600 nM by voltage clamp method relative to control
[9] = Protein binding in Sprague-Dawley rat plasma at 10 uM; format: ADME, cell-free; conditions: read-out: PPB
[10] = Protein binding in monkey plasma at 10 uM; format: ADME, cell-free, Macaca mulatta; conditions: rhesus monkey, read-out: PPB
[11] = biological target: T3, Mitogen-activated protein kinase; ERK1/ERK2 (Homo sapiens) (UniProt P27361+P28482); test: Inhibition of ERK1/2 in human A2058 cells assessed as reduction in RSK phosphorylation after 24 hrs by Western blot analysis; format: cell-based
In short: (§1)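 A2058 melanoma cells were treated across a compound dose range. pERK1/2 and pRSK levels were detected by Western blot analysis.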

[12] = biological target: T3, Mitogen-activated protein kinase; ERK1/ERK2 (Homo sapiens); test: Inhibition of ERK1/2 phosphorylation in human A2058 cells at 30 nM after 24 hrs by Western blot analysis relative to control; format: cell-based; in short: as §1
Cytochrome P450 2C19 = Cytochrome P450 2C19 (Homo sapiens, UniProt P33261); test: Inhibition of CYP2C19 (unknown origin) preincubated followed by substrate addition; format: ADME
Cavia porcellus = test: Cardiotoxicity in telemetered guinea pig assessed as changes in QTc interval at 30 to 100 mg/kg; format: toxicity, organism-based; conditions: in vivo
In short: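 Telemetered guinea pigs were exposed at 30 and 100 mg/kg. Electrocardiographic PR, QRS and QT/QTc intervals were monitored for changes related to the test article, and exposure was referenced to total Cmax.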

[13] = Half life in CD1 mouse at 10 mg/kg, iv; format: ADME, organism-based; conditions: in vivo
In short: (§2)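 The compound was given intravenously as an aqueous solution in 20% hydroxypropyl-β-cyclodextrin. Animals were male CD1 mice (10 mg/kg, n = 30), Sprague–Dawley rats (3 mg/kg, n = 3), beagle dogs (3 mg/kg, n = 3) and cynomolgus monkeys (1 mg/kg, n = 3). Plasma concentration–time data gave mean AUC(0–∞), half-life, mean residence time, clearance and Vd,ss.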

[14] = Volume of distribution at steady state in CD1 mouse at 10 mg/kg, iv; format: ADME, organism-based; conditions: in vivo, read-out: Vdss
In short: (§3)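 Intravenous dosing in male CD1 mice (10 mg/kg, n = 30), Sprague–Dawley rats (3 mg/kg, n = 3), beagle dogs (3 mg/kg, n = 3) and cynomolgus monkeys (1 mg/kg, n = 3). Vehicle was aqueous 20% hydroxypropyl-β-cyclodextrin. Mean residence time and steady-state volume of distribution were taken from plasma concentration–time profiles as mean parameters.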

[15] = Mean residence time in Sprague-Dawley rat at 3 mg/kg, iv; format: ADME, organism-based; conditions: in vivo; in short: as §3
[16] = Clearance in Sprague-Dawley rat at 3 mg/kg, iv; format: ADME, organism-based; conditions: in vivo; in short: as §2
[17] = Half life in Beagle dog at 3 mg/kg, iv; format: ADME, organism-based, Canis lupus familiaris; conditions: in vivo; in short: as §2
[18] = Tmax in CD1 mouse at 30 mg/kg, po; format: ADME, organism-based; conditions: in vivo
In short: (§4)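 Oral dosing in male CD1 mice (30 mg/kg, n = 27), Sprague–Dawley rats (10 mg/kg, n = 3), beagle dogs (30 mg/kg, n = 3) and cynomolgus monkeys (10 mg/kg, n = 3). Mean Tmax was read from plasma concentration–time data. Bioavailability was derived from oral AUC(0–∞) compared with intravenous AUC.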

[19] = Oral bioavailability in Beagle dog at 30 mg/kg; format: ADME, organism-based, Canis lupus familiaris; conditions: in vivo; in short: as §4
COLO 205 [20] = test: Antitumor activity against human COLO205 cells xenografted in nude mouse assessed as tumor growth inhibition at 20 mg/kg, po bid measured after 28 days relative to control; format: functional; conditions: COLO 205, po, 672 h, read-out: TGI
In short: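 Female nude mice carrying Colo-205 human colon tumor xenografts were randomized to oral dosing twice daily at 20, 40 or 60 mg/kg, or to vehicle. After 28 days of treatment, tumor growth inhibition or tumor regression was assessed relative to vehicle control, with P-value testing.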

[21] = Half life in monkey at 1 mg/kg, iv; conditions: cynomolgus monkey, in vivo

T1 sequence (Q12809 whole entry): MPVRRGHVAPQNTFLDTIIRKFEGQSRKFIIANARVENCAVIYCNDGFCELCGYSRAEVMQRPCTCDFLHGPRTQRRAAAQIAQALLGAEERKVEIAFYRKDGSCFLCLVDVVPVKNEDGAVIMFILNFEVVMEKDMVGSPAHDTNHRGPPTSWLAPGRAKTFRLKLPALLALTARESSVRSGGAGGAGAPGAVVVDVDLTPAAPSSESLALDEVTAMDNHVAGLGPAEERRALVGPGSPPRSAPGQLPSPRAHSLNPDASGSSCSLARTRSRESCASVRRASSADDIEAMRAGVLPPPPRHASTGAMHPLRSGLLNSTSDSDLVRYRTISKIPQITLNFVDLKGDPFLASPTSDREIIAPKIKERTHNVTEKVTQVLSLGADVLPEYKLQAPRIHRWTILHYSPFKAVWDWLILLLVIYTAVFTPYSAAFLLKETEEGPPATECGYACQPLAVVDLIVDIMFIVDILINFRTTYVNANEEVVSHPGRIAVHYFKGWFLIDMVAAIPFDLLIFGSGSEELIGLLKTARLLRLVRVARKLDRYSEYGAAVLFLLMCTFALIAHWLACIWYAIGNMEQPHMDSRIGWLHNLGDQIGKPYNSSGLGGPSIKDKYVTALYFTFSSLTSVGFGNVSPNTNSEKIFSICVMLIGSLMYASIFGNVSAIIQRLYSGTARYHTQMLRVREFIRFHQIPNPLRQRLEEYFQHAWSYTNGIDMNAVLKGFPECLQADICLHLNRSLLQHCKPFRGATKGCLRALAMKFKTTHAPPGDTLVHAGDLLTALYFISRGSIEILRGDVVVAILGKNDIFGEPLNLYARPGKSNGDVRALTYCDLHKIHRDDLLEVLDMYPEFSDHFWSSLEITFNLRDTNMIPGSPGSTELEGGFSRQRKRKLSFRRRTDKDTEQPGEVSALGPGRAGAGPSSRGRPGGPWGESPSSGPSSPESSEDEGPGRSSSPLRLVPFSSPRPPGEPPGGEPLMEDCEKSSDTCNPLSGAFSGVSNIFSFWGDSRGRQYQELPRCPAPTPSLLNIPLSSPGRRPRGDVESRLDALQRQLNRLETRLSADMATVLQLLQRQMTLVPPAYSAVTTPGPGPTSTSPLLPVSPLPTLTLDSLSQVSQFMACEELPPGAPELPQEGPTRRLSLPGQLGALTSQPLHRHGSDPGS
T3 sequence (P27361 whole entry, looked up): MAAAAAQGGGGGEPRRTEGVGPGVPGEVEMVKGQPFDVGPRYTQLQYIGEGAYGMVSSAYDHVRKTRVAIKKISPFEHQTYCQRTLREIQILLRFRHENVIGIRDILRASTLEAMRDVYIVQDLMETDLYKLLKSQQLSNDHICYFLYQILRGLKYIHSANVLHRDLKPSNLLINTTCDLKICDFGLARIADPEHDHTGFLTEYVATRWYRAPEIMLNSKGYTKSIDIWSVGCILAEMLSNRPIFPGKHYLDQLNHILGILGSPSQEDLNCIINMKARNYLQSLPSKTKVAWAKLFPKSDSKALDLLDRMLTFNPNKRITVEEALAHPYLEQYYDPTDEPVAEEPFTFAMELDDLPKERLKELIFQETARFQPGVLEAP
T3 sequence (P28482 whole entry, looked up): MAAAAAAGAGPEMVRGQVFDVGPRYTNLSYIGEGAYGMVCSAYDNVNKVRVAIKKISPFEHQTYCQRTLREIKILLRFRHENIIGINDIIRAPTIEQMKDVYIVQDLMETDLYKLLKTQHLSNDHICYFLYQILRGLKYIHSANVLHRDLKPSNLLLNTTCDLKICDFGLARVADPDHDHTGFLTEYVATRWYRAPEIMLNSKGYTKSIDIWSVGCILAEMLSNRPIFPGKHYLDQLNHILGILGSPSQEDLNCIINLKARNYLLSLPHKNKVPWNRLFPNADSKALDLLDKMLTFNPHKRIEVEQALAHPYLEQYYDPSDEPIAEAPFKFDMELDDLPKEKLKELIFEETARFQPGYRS
Chain of Mitogen-activated protein kinase 1 (P28482 whole entry): as the sequence (P28482 whole entry, looked up) above
Chain of Cytochrome P450 3A4 (P08684 whole entry): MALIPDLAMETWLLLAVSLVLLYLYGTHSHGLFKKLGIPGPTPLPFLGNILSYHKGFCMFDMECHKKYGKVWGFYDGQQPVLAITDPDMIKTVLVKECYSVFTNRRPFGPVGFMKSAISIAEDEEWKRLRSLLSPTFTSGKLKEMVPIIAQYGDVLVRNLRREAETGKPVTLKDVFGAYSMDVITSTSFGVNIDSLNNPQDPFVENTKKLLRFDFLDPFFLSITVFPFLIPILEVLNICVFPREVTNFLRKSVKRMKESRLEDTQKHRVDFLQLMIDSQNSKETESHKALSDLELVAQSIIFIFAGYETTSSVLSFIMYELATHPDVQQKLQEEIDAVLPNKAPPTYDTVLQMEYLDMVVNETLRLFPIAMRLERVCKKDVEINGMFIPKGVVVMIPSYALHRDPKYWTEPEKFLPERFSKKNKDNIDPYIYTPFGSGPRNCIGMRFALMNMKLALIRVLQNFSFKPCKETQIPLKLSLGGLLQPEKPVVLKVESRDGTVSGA
Chain of Cytochrome P450 2C9 (P11712 whole entry): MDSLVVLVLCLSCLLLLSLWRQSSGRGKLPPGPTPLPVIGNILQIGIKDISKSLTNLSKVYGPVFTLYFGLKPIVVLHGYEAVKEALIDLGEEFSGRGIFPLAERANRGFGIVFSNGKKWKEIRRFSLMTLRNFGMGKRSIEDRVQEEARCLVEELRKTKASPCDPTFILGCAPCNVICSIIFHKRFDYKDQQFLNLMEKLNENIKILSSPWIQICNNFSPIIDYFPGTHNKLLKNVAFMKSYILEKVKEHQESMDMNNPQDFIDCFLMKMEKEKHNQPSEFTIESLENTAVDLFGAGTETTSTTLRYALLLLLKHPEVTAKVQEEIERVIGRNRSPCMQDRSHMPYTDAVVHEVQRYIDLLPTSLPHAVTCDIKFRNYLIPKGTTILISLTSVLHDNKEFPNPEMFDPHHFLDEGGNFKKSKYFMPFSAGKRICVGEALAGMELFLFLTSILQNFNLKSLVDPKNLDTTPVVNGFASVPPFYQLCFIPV
Chain of Cytochrome P450 2C19 (P33261 whole entry): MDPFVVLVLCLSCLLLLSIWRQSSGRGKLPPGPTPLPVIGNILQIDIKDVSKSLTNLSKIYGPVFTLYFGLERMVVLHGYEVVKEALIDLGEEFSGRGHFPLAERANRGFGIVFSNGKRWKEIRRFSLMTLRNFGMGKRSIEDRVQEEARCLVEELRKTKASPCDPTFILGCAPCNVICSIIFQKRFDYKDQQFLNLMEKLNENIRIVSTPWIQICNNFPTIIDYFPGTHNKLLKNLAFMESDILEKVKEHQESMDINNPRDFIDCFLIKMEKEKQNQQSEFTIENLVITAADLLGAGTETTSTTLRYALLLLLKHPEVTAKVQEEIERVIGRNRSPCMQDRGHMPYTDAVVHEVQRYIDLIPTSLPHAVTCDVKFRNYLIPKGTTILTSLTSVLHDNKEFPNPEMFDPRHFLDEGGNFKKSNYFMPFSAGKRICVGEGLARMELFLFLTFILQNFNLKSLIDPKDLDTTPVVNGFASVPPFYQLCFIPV

pIC50 [1]: 8.15 | pIC50 (COLO 205 [2]): 7.64 | pIC50 (Cytochrome P450 3A4): 5.77 | pIC50 (Cytochrome P450 2C8 [6]): 5.46 | pIC50 (Cytochrome P450 2C8 [7]): < 5.30 | pIC50 (Cytochrome P450 2C9): < 5.30 | Activity (Caspase (Homo sapiens)): 185 nM | fraction unbound at 10 µM [9]: < 0.01 | fraction unbound at 10 µM [10]: < 0.01 | inhibition [11]: Dose-dependent effect | inhibition [12]: 100% | inhibition (INH) (Cytochrome P450 2C19): Not Active | half-life [13]: 1.8 h | Vd [14]: 3.3 L/kg | MRT [15]: 2.3 h | clearance [16]: 1 mL/min/kg | half-life [17]: 2.8 h | Tmax [18]: 1 h | bioavailability [19]: 23% | half-life [21]: 1.3 h
Structure (SMILES): CS[C@@]1(C(=O)Nc2ccc3[nH]nc(-c4ccc(OC(C)C)nc4)c3c2)CCN(CC(=O)N2CC=C(c3ccc(-c4ncn(C)n4)cc3)CC2)C1 [MK-8353]
inhibition (hERG (KCNH2) [3]): -3.5% | inhibition (hERG (KCNH2) [4]): 6% | inhibition at 1 µM (hERG (KCNH2) [5]): -1.7% | pIC50 (A2058): 6.43 | inhibition at 0.6 µM (hERG (KCNH2) [8]): 16% | Activity (Cavia porcellus): Non-Toxic | inhibition in vivo at 20 mg/kg (COLO 205 [20]): 37%
